Among the data in ChEMBL document CHEMBL1124735, “Dehydrogenase binding by tiazofurin anabolites” (J Med Chem, 1990) are Km values, retold here.

The subject of data set [1] is NC(=O)c1ccc[n+]([C@@H]2O[C@H](COP(=O)([O-])OP(=O)(O)OC[C@H]3O[C@@H](n4cnc5c(N)ncnc54)[C@H](O)[C@@H]3O)[C@@H](O)[C@H]2O)c1. Put plainly: In vitro inhibitory activity against bovine liver glutamate dehydrogenase (GDH).
For data set [2] the test system is unchanged. Put plainly: In vitro inhibitory activity against horse liver Alcohol dehydrogenase. The conditions noted are these: Equus caballus.
Data set [3] has the same test system. As to the kind of experiment: In vitro inhibitory activity against pig heart lactate dehydrogenase (LDH). The conditions noted are these: Sus scrofa. Summed up:
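Pig heart enzymes (cytoplasmic MDH or LDH, from ammonium sulfate suspension) assayed in 0.05 M Tris HCl pH 9.0, with NAD as substrate; rates from NADH appearance by A340 (ε 6.22 mM⁻¹cm⁻¹) or fluorescence calibrated against NADH standards. Run at least in duplicate; kinetic constants from Lineweaver-Burk plots by linear regression.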

Glutamate dehydrogenase 1, mitochondrial (Bos taurus), P00366, sequence (P00366 whole entry): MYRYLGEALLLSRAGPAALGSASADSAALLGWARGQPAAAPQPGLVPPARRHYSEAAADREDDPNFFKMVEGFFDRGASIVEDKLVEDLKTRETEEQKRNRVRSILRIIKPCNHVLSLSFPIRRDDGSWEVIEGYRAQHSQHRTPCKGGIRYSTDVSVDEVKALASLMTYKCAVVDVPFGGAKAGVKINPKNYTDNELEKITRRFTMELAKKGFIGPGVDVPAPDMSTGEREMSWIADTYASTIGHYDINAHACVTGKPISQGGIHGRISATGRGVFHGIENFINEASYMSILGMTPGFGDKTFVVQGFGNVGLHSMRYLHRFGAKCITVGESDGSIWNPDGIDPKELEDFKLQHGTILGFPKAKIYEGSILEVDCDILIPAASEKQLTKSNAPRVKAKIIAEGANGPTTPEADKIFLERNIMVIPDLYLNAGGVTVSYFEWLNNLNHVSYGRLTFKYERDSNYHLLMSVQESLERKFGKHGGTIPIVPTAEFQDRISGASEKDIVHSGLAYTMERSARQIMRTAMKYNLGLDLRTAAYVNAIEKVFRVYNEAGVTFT
L-lactate dehydrogenase B chain (Sus scrofa), P00336, sequence (P00336 whole entry): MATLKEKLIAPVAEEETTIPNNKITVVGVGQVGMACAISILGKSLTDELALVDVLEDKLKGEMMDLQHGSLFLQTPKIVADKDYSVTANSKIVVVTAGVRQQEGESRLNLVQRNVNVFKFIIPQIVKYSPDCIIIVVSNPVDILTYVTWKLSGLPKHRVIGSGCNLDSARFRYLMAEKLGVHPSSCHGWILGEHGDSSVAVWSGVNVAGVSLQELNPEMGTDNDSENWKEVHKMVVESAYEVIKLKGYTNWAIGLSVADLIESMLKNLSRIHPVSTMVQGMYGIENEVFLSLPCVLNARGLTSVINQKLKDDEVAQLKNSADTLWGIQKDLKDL
Alcohol dehydrogenase (Equus caballus), sequence (P00328 whole entry, looked up): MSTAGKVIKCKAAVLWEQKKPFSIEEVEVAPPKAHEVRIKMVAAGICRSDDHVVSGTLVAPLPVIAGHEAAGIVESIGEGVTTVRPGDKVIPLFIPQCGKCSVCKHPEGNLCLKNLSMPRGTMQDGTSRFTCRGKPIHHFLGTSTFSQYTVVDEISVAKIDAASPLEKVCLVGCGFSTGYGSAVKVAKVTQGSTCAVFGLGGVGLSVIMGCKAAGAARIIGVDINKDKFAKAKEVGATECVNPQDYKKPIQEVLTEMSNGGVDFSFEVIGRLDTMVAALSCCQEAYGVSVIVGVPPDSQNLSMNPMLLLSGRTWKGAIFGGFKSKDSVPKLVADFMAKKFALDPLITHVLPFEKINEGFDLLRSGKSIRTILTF
Alcohol dehydrogenase (Equus caballus), sequence (P00327 whole entry, looked up): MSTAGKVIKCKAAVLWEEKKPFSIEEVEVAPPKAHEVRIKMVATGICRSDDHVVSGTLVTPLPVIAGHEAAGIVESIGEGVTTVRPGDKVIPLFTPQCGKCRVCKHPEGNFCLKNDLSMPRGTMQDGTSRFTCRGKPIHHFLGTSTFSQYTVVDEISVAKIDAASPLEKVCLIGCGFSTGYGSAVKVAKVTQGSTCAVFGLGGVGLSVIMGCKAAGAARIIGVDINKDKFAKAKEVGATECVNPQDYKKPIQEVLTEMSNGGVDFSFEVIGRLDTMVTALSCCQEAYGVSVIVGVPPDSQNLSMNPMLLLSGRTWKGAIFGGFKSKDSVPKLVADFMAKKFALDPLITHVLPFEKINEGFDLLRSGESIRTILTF

One may read the Km as the substrate concentration at which the rate is half of its maximum. For “Glutamate dehydrogenase 1, mitochondrial (Bos taurus), P00366”, the Km in data set [1] came out at 20 µM.
On to “Alcohol dehydrogenase (Equus caballus) (from UniProt P00327+P00328)”, for which the Michaelis-Menten constant (Km) in data set [2] amounted to 22.3 µM.
“L-lactate dehydrogenase B chain (Sus scrofa), P00336”: the Km in data set [3] turned out to be 84.4 µM.
